Experimental findings from publication PMC3567311 (ACS chemical biology, 2012) are described below.

The target of assay [1] is T1, Kvβ2 (Rattus norvegicus, UniProt P62483, W272A).
T1 sequence (P62483 36-361 W272A): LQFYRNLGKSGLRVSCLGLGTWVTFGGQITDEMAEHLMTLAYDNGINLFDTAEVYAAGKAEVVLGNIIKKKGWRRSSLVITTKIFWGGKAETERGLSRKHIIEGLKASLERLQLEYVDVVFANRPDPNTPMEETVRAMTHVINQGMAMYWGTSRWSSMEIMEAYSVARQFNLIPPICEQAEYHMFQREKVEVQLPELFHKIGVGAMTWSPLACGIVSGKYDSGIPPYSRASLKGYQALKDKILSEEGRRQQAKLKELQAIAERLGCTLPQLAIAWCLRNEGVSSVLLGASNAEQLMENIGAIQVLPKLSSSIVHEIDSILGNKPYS
Nature of the assay: scintillation proximity assay, competition with 3H-cortisone. To be noted: read-out: % reduction of cortisone binding at 250 μM. For orientation: SPA uses beads or plates that emit light when radiolabelled molecules are held near them.

For assay [2], the target named is T2, Kvβ1 (Rattus norvegicus, UniProt P63144, C7A). As to the kind of experiment: inside-out patch clamp dose-response. The class given is cell-based. For orientation: In patch-clamp work, channel activity is measured electrically.
T2 sequence (P63144 whole entry C7A): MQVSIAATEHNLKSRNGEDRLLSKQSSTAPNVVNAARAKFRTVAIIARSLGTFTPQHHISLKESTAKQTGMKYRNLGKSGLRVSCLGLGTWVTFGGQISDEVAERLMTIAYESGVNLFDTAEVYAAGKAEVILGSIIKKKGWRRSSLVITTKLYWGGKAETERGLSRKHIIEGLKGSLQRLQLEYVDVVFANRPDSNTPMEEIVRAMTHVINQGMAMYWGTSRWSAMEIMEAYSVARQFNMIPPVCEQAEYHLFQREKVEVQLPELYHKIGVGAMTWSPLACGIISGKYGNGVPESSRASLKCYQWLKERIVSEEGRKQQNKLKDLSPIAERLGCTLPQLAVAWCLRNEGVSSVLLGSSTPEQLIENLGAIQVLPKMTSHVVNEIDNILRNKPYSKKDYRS
T2 sequence (P10499 whole entry partner): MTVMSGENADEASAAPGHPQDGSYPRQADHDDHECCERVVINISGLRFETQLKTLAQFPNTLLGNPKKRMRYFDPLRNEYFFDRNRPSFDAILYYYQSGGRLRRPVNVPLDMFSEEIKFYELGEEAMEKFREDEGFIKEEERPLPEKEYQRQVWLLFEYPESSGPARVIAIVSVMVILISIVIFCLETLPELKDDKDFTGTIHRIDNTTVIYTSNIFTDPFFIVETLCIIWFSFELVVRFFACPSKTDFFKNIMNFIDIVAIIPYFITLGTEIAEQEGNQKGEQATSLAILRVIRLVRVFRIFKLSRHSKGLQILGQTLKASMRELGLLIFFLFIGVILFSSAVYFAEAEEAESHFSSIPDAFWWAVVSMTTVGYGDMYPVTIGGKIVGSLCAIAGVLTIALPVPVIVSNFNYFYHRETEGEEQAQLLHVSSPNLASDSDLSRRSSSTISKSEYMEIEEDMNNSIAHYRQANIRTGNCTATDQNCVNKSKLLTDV
Assay [3] addresses T1, Kvβ2. As to the kind of experiment: scintillation proximity assay, competition with 3H-cortisone. To be noted: read-out: % reduction of cortisone binding at 250 μM. The source holds these as a separate data set.
The target of assay [4] is T1, Kvβ2. The class given is binding.
Assay [5] deals with T2, Kvβ1. As to the kind of experiment: inside-out patch clamp dose-response. The assay is classed as cell-based. The method, boiled down: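 Inside-out patches from Xenopus oocytes injected with mixed mRNAs of rat Kv1.1 and rat Kvβ1 (Cys7→Ala), or with a Kvβ1-Kv1.1 fused chimera. Currents elicited by stepping from −80 mV to +60 mV for 400 ms. Test compound was dissolved in DMSO, diluted into internal buffer (final 1% DMSO) and perfused at several concentrations. ΔIss = rise in steady-state current as a fraction of initial inactivating current. EC50 taken from the dose-response curve.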
The source holds these as a separate data set.

Where two headings read alike, the source gives them in different places.

With `CC(=O)OCC(=O)[C@@]1(O)CC[C@H]2[C@@H]3CCC4=CC(=O)CC[C@]4(C)[C@H]3C(=O)C[C@@]21C` [cortisone 21-acetate], in assay [1], the inhibition at 250 µM was 95 ± 0.2%. Moreover, the midpoint of the response in assay [2], the EC50, lay at 9 ± 1.1 µM.

With `CCC(=O)O[C@]1(C(=O)SCF)[C@H](C)C[C@H]2[C@@H]3C[C@H](F)C4=CC(=O)C=C[C@]4(C)[C@@]3(F)[C@@H](O)C[C@@]21C` [fluticasone propionate], a half-maximal response in assay [2] (EC50) required 0.037 ± 0.0011 µM. In addition, in assay [3], the inhibition at 250 µM was found to be 98 ± 0.1%.

Turning to `C[C@]12CCC(=O)C=C1CC[C@@H]1[C@@H]2C(=O)C[C@@]2(C)[C@H]1CC[C@]2(O)C(=O)CO` [cortisone], the inhibition constant (Ki) (as a rule, the dissociation constant of the complex between target and ligand, obtained from inhibition or displacement) in assay [4] is 30 ± 10 µM. Besides, the 50% effective concentration (EC50) (usually the concentration that produces a half-maximal response) in assay [5] was determined as 46 µM.
